Only a selection was taken, and hits are over-represented in it overall.
VLA-4 inh = inhibition in a human VLA-4 binding assay; VLA-4 expressing cells, ligand binding flow cytometry; 330,000 compounds, 0.2% hits; P13612; inhibition, % (about 7 µM as worked out from the volumes in the protocol); in the data active means inhibition above about 50%
UPR XBP1 act = activators of adaptive arm of unfolded protein response (XBP1) | 330,000 compounds, 0.33% hits | AID 463104 | CHO-XBP1 luciferase reporter, IRE1-XBP1 UPR activation, luminescence; percent of tunicamycin response, DMSO as zero | activation, % at 20 µM;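 active means versus positive control, 20 µM dose yields 30% or more activation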;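 further: 100% = tunicamycin at 10 µg/mL and 0% = DMSO only wells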
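assay system = CHO-XBP1 luciferase reporter cells | amount = 1000 cells/well | buffer or medium = F12 plus 10% FBS | compound dosing = single point, 20 µM final compound, 1% DMSO | incubation = 16-18 h cell attachment at 37 °C, then 6 h compound exposure | detection = Steady-Glo luminescence read | controls = tunicamycin 10 µg/mL and vehicle-only wells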
CHOP inhibitor = inhibitors of CHOP induction in ER stress response; CHO-K1 CHOP-promoter luciferase, tunicamycin-induced, 15-18 h; inhibition, % at 10 µM; 220,000 compounds, 3.8% hits; AID 2732;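 active means compounds that reduced the stress-induced luciferase reporter signal by more than about 70% of percent inhibition, limit read from the data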;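 further: 0% = tunicamycin plus vehicle and 100% = wells without tunicamycin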
UPR CHOP act = apoptotic UPR (CHOP) activation; CHO-CHOP luciferase reporter, luminescence; percent of tunicamycin response over DMSO baseline; AID 449763; 330,000 compounds, 0.34% hits; activation, % at 10 µM;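 active means at 10 µM dose, activation of 40% or more, normalized to positive control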;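 further: 100% = tunicamycin at 10 µg/mL and 0% = DMSO alone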
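System: CHO-CHOP luciferase reporter cell line; amount: 500 cells/well; buffer or medium: F12 medium containing 10% fetal bovine serum; incubation: 6 h compound exposure at 37 °C after overnight seeding; measured by: luciferase luminescence after 10 min with Steady-Glo reagent; evaluation: % reporter activation, DMSO baseline versus tunicamycin full activation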
B2AR ag = activates human beta-2 adrenergic receptor causing internalization. P07550. Am2.2-beta2AR cells, FAP receptor internalization, flow cytometry. response, % (no concentration beside the values). 340,000 compounds, 0.43% hits;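 active means response above a set limit, near 3 SD of response in nonfluorescent compounds, cut at about 42% in these data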
Target sequence (P07550 whole entry, looked up): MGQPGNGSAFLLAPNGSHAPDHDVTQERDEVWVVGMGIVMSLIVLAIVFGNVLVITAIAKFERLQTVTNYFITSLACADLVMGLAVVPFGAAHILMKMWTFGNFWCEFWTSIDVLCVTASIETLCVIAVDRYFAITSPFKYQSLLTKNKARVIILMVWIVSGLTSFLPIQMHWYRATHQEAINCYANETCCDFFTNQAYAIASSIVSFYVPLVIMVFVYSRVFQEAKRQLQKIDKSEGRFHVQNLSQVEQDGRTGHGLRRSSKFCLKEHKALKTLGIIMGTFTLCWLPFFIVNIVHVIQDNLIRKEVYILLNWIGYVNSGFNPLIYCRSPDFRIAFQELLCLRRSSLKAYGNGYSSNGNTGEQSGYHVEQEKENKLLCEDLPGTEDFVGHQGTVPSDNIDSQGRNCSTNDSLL
CHOP confirm = confirmation of CHOP induction inhibitors; AID 504437; 2,100 compounds, 45% hits; inhibition, % at 10 µM; shares compounds with CHOP inhibitor; CHO-CHOP promoter luciferase reporter, tunicamycin-induced, luminescence;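 active means mean of three repeat readings of reporter signal inhibition above a set limit, cut at about 70% in these data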;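 further: 0% = tunicamycin plus vehicle and 100% = wells lacking tunicamycin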
* marks the source's active call; other numbers are inactive results; / = no result given.

SMILES | VLA-4 inh | UPR XBP1 act | CHOP inhibitor | UPR CHOP act | B2AR ag | CHOP confirm
CCC(C)[C@H](NC(=O)N1CC(=O)Nc2ccccc21)C(=O)N[C@H](C(=O)O)c1ccccc1 (stereo partly specified) | 10.7 | -0.3 | / | -1.4 | -6.4 | /
Cc1cc(C)n(-c2nc(Nc3ccccc3C(F)(F)F)nc(-n3nc(C)cc3C)n2)n1 | 9.4 | -7.5 | 105.1* | 9.8 | 27.1 | 122.3*
COc1ccc2c(c1)-c1c(ssc1=S)C(C)(C)N2 | 32.1 | 4.7 | 42.7 | -2.0 | 5.1 | /
CCC(NC(=O)Nc1nnc(C(F)(F)F)s1)(C(F)(F)F)C(F)(F)F | 6.2 | -1.2 | 103.1* | 8.6 | 28.9 | 115.2*
O=C(Nc1ccc(N2CCCCCC2)cc1)c1cccc(S(=O)(=O)N2CCOCC2)c1 | 7.5 | -1.3 | / | 0.3 | 5.1 | /
CSCCC(NS(=O)(=O)/C=C/c1ccccc1)C(=O)O (stereo unspecified) | 21.5 | -0.3 | -20.5 | -1.2 | 4.6 | /
CN(C)c1nc(SCCOC(=O)c2ccccc2)nc(N(C)C)n1 | 5.5 | -1.9 | 17.9 | 1.6 | -11.0 | /
O=C1C(Cc2ccccc2)Nc2ncnc(N3CCc4ccccc4C3)c2N1Cc1ccc(Br)cc1 (stereo unspecified) | 5.6 | 2.8 | / | 1.1 | / | /
Cc1cc(C)c(NC(=O)CSc2nc3ccc(NC(=O)CSc4nnnn4-c4ccccc4)cc3s2)c(C)c1 | -2.5 | 5.0 | 97.5* | 2.2 | -0.2 | 37.5
O=C1C2CCCN2C(=O)N1CCCN1CCN(c2cccc(Br)c2)CC1 (stereo unspecified) | 10.6 | -3.1 | / | 0.7 | -4.6 | /
Cc1cc(S(=O)(=O)Nc2ccc3ccccc3c2)c(C)s1 | 5.0 | -1.3 | 110.6* | -1.9 | 7.8 | 51.6
CCOC(=O)C1=C(C)N=c2s/c(=C\c3ccc(C(=O)O)cc3)c(=O)n2C1c1ccc(F)cc1 (stereo unspecified) | -0.1 | 7.5 | / | 0.0 | 23.4 | /
COc1ccc(CN(C)C2c3ccccc3-c3ccccc32)cc1 | 7.0 | -2.4 | 106.1* | 0.1 | -8.0 | 4.8
O=C(N/N=C/c1cccc2ccccc12)c1n[nH]c2c1CCCC2 | 5.9 | 3.8 | 100.7* | 2.1 | -3.0 | 8.7
Cc1ccc(C(=O)NNC(=O)CSc2nc(N)cc(N)n2)cc1 | 13.8 | -0.5 | 8.7 | 0.5 | 2.7 | /
CC1=CC(C)(C)N2C(=O)C3(SCC(=O)N3c3ccc(F)cc3)c3cc(C)cc1c32 (stereo unspecified) | 1.4 | 1.6 | 107.5* | -1.2 | 20.5 | 111.7*
CC1=CC(C)(C)Nc2ccc(OC(=O)CCN3C(=O)c4ccccc4C3=O)cc21 | 4.4 | -7.3 | 108.0* | -5.1 | -27.6 | -219.7
O=c1c2ccccc2oc2c1oc1ccccc12 | / | 1.9 | / | 6.1 | 2.7 | /
Cc1ccccc1OCC(=O)N1CCN(C(=O)COc2ccccc2C)CC1 | -3.8 | -3.1 | / | 1.2 | -2.9 | /
Cc1ccc(S(=O)(=O)N(c2ccc(Br)cc2)C2C=CS(=O)(=O)C2)cc1 (stereo unspecified) | -6.2 | 0.2 | -4.3 | -1.0 | 1.7 | /
Cc1ccc(C(C(=O)NCc2ccco2)N(C(=O)CNC(=O)c2cccs2)c2c(C)cccc2C)cc1 (stereo unspecified) | -6.8 | 18.7 | 100.7* | 4.6 | -9.9 | 80.4*
Cc1ccc(S(=O)(=O)N2CCCN(C(=O)c3ccc(-n4nccc4C)cc3)CC2)cc1 | / | 2.3 | / | -0.4 | 6.0 | /
C=CCc1cccc(/C=N/NC(=O)CCC(=O)Nc2ccc(C)cc2)c1O | 13.6 | -1.0 | 98.1* | -1.4 | -7.0 | 69.3
COc1ccc([C@H]2Oc3cc(O)cc(O)c3C(=O)C2[C@@H]2C(=O)c3c(O)cc(O)cc3O[C@@H]2c2ccc(OC)cc2)cc1 (stereo partly specified) | -15.1 | 2.7 | 105.0* | 1.6 | / | 110.8*
Cc1cc2c(n1-c1ccc(Br)cc1)CC(C)(C)CC2=O | -2.0 | 0.3 | 15.0 | 0.2 | 9.5 | /
O=S(=O)(Nc1ccc(-c2csc(-c3ccccc3)n2)cc1)c1ccccc1 | 9.6 | 2.0 | 99.8* | 0.7 | -2.9 | 24.5
NCCCNC(=O)c1cc2ccccc2[nH]1 | 0.4 | -1.1 | 107.1* | -0.9 | 3.0 | 10.9
Cc1nn(-c2ccccc2)c(/N=C/c2ccc(O)cc2)c1-c1ccccc1 | 0.9 | 3.9 | 104.5* | 5.7 | 9.6 | 28.4
O=C1N(c2ccccc2)C[C@@H]2C[C@@H](c3cccs3)N3CCC[C@@]123 | -40.0 | -3.8 | 98.2* | -0.1 | 2.2 | 91.2*

High-throughput results: PubChem, several laboratories
